For 36 sequences, Tm and folding enthalpy results are on record in the array DNA melting data of Ke et al. (doi:10.1101/2024.01.08.574731).

Data set [1] is described as follows: melting temperature; fluorescence melt of hairpins on a sequencing array, two-state fit, raised by 9.35 °C to match UV melts. The settings on record: sodium 0.088 M. The procedure, abridged:
(§1)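 To match UV melts, fitted temperatures were raised by 9.35 °C. These fits were bootstrapped two-state models that gave melting temperature and folding enthalpy, combined by inverse variance over four replicates. The input was normalised Cy3 fluorescence of library hairpins with annealed Cy3 and quencher oligos on a sequenced MiSeq flow cell, imaged in 50 mM Na-HEPES pH 8.0, 25 mM NaCl in 2.5 °C steps up to 60 °C.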

Data set [2] can be described thus: folding enthalpy; higher = less favourable; fluorescence melt of hairpins on a sequencing array, two-state fit. Particulars: sodium 0.088 M. The gist of the method: as §1

With GACAGAACGAAAGTTGTC (((..(((....)))))), in data set [1], the Tm is 36.8 °C. The folding enthalpy in data set [2] is -28.2 kcal/mol.
Turning to GACAGACGAAAGTCAGTC (((.(((....))).))), in data set [1], the Tm worked out at 51.7 °C. The folding enthalpy in data set [2] was -28.2 kcal/mol.
The matching figures for GACAGAGGAAACCCTGTC (((((.(....).))))): 42.5 °C and -32.9 kcal/mol.
For GACAGCGAAAGCTACGTC ((((((....)))..))), in that order: 39.8 °C and -13.8 kcal/mol.
As to GACAGCGAAAGCTTGGTC ((((((....)))..))), the Tm in data set [1] amounted to 40 °C. In addition, the folding enthalpy in data set [2] is -17.9 kcal/mol.
The matching figures for GACAGCGGAAACGCTATC ((.((((....)))).)): 36.7 °C and -14 kcal/mol.
For GACAGGAAACTGTC (((((....))))), in that order: 51.6 °C and -31.3 kcal/mol.
For GACAGGGGAAACCCCATC ((..(((....)))..)), in that order: 27.1 °C and -13.2 kcal/mol.
With GACAGGGGAAACTCTGTC (((((.(....).))))), the Tm in data set [1] worked out at 48.1 °C. The folding enthalpy in data set [2] is -35 kcal/mol.
The matching figures for GACAGTACGAAAGTAGTC (((..(((....)))))): 31.1 °C and -16.2 kcal/mol.
In the case of GACAGTGGAAACACTATC ((.((((....)))).)), in data set [1], the Tm was determined as 29.5 °C. Besides, the folding enthalpy in data set [2] was -15.9 kcal/mol.
For GACATAGGAAACCATGTC (((((.(....).))))), in that order: 37.5 °C and -29.1 kcal/mol.
The matching figures for GACATCCCGAAAGGGGTC (((..(((....)))))): 34.4 °C and -11.1 kcal/mol.
For GACATCCGAAAGGAGGTC (((.(((....))).))), the Tm in data set [1] stood at 57.9 °C. For the same sequence, in data set [2], the folding enthalpy is -40 kcal/mol.
For GACATGAAAATGTC (((((....))))), in that order: 50.4 °C and -24 kcal/mol.
For GACATGACGAAAGTCGTC (((..(((....)))))), in that order: 41.6 °C and -10.3 kcal/mol.
The matching figures for GACATGCCGAAAGGCGTC (((..(((....)))))): 41.2 °C and -11.1 kcal/mol.
GACATGGCGAAAGCCGTC (((..(((....)))))): in data set [1], the Tm came out at 50.7 °C. Moreover, the folding enthalpy in data set [2] was -10.1 kcal/mol.
The matching figures for GACATGGGAAACCATGCC (.(((((....))))).): 42.8 °C and -15.1 kcal/mol.
Consider GACATGGGAAACCATGTC (((((((....))))))), for which the Tm in data set [1] amounted to 61.3 °C. In data set [2], the folding enthalpy was -42.8 kcal/mol.
For the sequence GACATGGGAAACTGTGTC ((((..(....)..)))), the Tm in data set [1] is 37.2 °C. Also, the folding enthalpy in data set [2] is -28.2 kcal/mol.
As for GACATTGCGAAAGCAGTC (((..(((....)))))), the Tm in data set [1] turned out to be 32.4 °C. Besides, the folding enthalpy in data set [2] was -10 kcal/mol.
The matching figures for GACATTGGAAACGATGTC (((((.(....).))))): 46.7 °C and -36.1 kcal/mol.
For GACCAACGAAAGTTGTC (((.(((....)))))), in that order: 40.8 °C and -14.5 kcal/mol.
On to GACCAAGGAAACTCGGTC ((((.((....)).)))), for which the Tm in data set [1] worked out at 37.8 °C. The folding enthalpy in data set [2] was -29.3 kcal/mol.
The matching figures for GACCACCGAAAGGTCGTC (((.(((....))).))): 45.1 °C and -29.5 kcal/mol.
As for GACCACCGAAAGGTTGTC (((.(((....))).))), the Tm in data set [1] was 48.2 °C. In addition, the folding enthalpy in data set [2] is -32.2 kcal/mol.
GACCACGAAAGTGAGTC ((((((....))).))): in data set [1], the Tm amounted to 52.2 °C. Further, in data set [2], the folding enthalpy was -30.5 kcal/mol.
On to GACCACGAAAGTGATGTC ((((((....)))..))), for which, in data set [1], the Tm was 38.3 °C. In addition, the folding enthalpy in data set [2] is -17.6 kcal/mol.
For GACCACGAAAGTGCCGTC ((((((....)))..))), the Tm in data set [1] was found to be 33.6 °C. Further, the folding enthalpy in data set [2] was -12 kcal/mol.
Consider GACCACGAAAGTGCGTC ((((((....))).))), for which, in data set [1], the Tm was 53.7 °C. Further, the folding enthalpy in data set [2] is -22.8 kcal/mol.
The matching figures for GACCACGAAAGTGGGTC ((((((....))).))): 60.1 °C and -13.7 kcal/mol.
As for GACCACGAAAGTGTCGTC ((((((....)))..))), the Tm in data set [1] came out at 44.8 °C. In data set [2], the folding enthalpy was -18.7 kcal/mol.
For GACCACGGAAACGTGACC (..((((....))))..), in that order: 29.2 °C and -8.43 kcal/mol.
On to GACCAGCGAAAGCTGTC (((.(((....)))))), for which the Tm in data set [1] turned out to be 45 °C. Moreover, in data set [2], the folding enthalpy is -11.3 kcal/mol.
Take GACCAGGCGAAAGCCGTC (((..(((....)))))): in data set [1], the Tm is 36.2 °C. Also, the folding enthalpy in data set [2] was -7.64 kcal/mol.
